High-throughput results (PubChem)
Shown are actives, neighbours in structure and some others; about 0.91% of the full set was active somewhere.
Pf gametocyte = late stage P. falciparum gametocyte viability inhibitors, primary screen, ATP luminescence, HTS; P. falciparum stage V gametocytes, 24 h; inhibition, % at 10.9 µM; hit rate 0.065% among 150,000;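 active means inhibition above the mean plus 3 SD of compounds within the control limits, set per campaign, cut at about 38% in these data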;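 further: 0% = DMSO wells and 100% = medium only without gametocytes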
zVAD death inh = inhibitors of zVAD-triggered necroptosis, primary screen, L929 cells; L929 zVAD necroptosis rescue, ATP luminescence, 24 h; with zVAD 60 µM; viability rescue, % at 10 µM; hit rate 0.38% among 220,000; AID 1377, 2008;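 active means activation, scaled between plate controls, above about 75%, limit read from the data; inactive means activation under that limit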;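 further: 0% = zVAD with DMSO and 100% = DMSO alone without zVAD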
Arbovirus inh = antivirals against arbovirus infection, primary screen, cell-based, full library, 10K replicate subset. arbovirus infection cell-based antiviral screen. inhibition, % at 10 µM. hit rate 0.37% among 200,000. AID 1251, 2008; in the data active means inhibition above about 30%
TNF death inh = inhibitors of TNF-alpha triggered necroptosis, primary screen, cell-based, Jurkat FADD-/-, single concentration; Jurkat FADD-/- TNF necroptosis rescue, ATP luminescence, 24 h; 0 = TNF only, 100 = no-TNF cells; AID 463075, 2010; hit rate 0.068% among 220,000; activation (protection from cell death), % at 10 µM;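 active means activation, meaning protection from cell death, of at least 50% relative to plate controls; inactive means activation below 50%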;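 further: necroptosis triggered by 40 ng/mL TNF-alpha added together with compound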
Hep lipid drop = inhibitors of hepatocyte lipid droplet formation, primary screen, imaging, high-throughput imaging, BODIPY stain. hit rate 0.4% among 240,000. AML12 mouse hepatocytes, oleate lipid droplets. inhibition, % at 6.5 µM;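 active means lipid droplet intensity inhibited by at least 50%, with more than 500 cells counted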
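Assay system: AML12 hepatocytes (mouse) / Also added: 100 µM oleic acid challenge / Times: overnight treatment with compound plus oleate / Detection: high-content imaging of BODIPY-stained droplets and DAPI nuclei / Evaluation: % inhibition of lipid droplet signal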
Active calls of the source: *; . = not tested or not shown.

SMILES | Pf gametocyte | zVAD death inh | Arbovirus inh | TNF death inh | Hep lipid drop
CCCCN(CC)CCNC(=O)c1cc2c(=O)n(C)c3ccccc3c2n1C | . | 74.6 | 9.5 | 4.4 | .
COc1ccc(CN2CC[C@H]3C=CCc4cccc(c43)C2)cc1 | 16.0 | . | . | . | .
Cc1sc2ncn(Cc3ccccc3F)c(=O)c2c1C | -26.6 | 1.2 | -7.9 | 95.3* | -1.1
Cc1ccc(O)c(-c2cc(C(=O)Nc3ccc(S(=O)(=O)Nc4nc(C)cc(C)n4)cc3)[nH]n2)c1 | 2.5 | 0.0 | 34.9* | -1.2 | -16.3
Cc1ccc2nc(-c3ccccc3Cl)cc(C(=O)Nc3cc(C)on3)c2c1 | 10.2 | -0.1 | 34.1* | 0.2 | 0.9
COc1ccc(C2C=C(c3ccc(Br)s3)Nc3ncnn32)cc1OC (configuration not stated) | . | -1.3 | 90.0* | -11.8 | -2.0
Cc1noc(C)c1C(=O)OCC(=O)Nc1cc(Cl)ccc1Oc1ccccc1 | . | 0.3 | 47.3* | -1.3 | 13.9
CSc1ccccc1NC(=O)CN(C)C(=O)Cc1c(F)cccc1Cl | . | . | . | . | 5.6
C=CCn1c(SC(C)C(N)=O)nc2sc(CC)cc2c1=O (configuration not stated) | 5.8 | -1.1 | 32.1* | 0.0 | 15.1
Oc1ccccc1CN1CCCN(Cc2ccccc2O)C1 | -33.1 | 4.4 | 69.9* | 0.7 | 8.3
COc1ccc(C(=O)OCC(=O)NCc2ccccc2)c(OC)c1OC | -22.4 | 0.1 | 12.1 | 0.4 | 10.5
CCCC(NC(=O)CCl)c1ccccc1 (configuration not stated) | 7.9 | 7.8 | 8.0 | 0.2 | 10.1
COc1ccc(C2=CC(c3ccc(C)cc3)n3nnnc3N2)cc1 (configuration not stated) | . | 0.2 | 37.8* | 0.3 | .
O=C(NC1CCN(Cc2ccccc2)CC1)c1cccc(S(=O)(=O)Nc2cc(C(F)(F)F)ccc2Cl)c1 | -1.6 | -0.1 | 32.8* | 1.7 | 3.7
O=C(N/N=C/c1cn(-c2cccs2)nc1-c1ccccc1)c1ccccc1Br | . | 7.5 | -13.2 | 0.9 | 10.8
CCc1ccc(-c2c(C)sc(NC(C)=O)c2C(N)=O)cc1 | -12.9 | 77.7* | -5.3 | -14.7 | .
O=C(O)c1ccccc1Nc1cccc(C(F)(F)F)c1 | . | -1.1 | 38.4* | 0.7 | 1.3
Fc1ccccc1-c1ccc(/C=N/Nc2nc3ccccc3[nH]2)o1 | 16.5 | 0.7 | -12.4 | -1.9 | -1.2
CCOc1ccc(Cl)cc1S(=O)(=O)N1CCC(C(=O)NCc2cccnc2)CC1 | . | . | . | . | 1.9
NS(=O)(=O)c1ccc(CCNC(=O)c2cnc(Cl)c(Cl)c2)cc1 | . | . | . | . | 10.6
Nc1nc(SCCO)[nH]c(=O)c1NC(=O)c1ccc(Br)o1 | . | . | . | . | 4.8
O=C(Nc1nc2ccccc2s1)c1ccc(OCC2CCCO2)cc1 (configuration not stated) | 6.0 | 0.8 | 30.8* | 3.8 | 51.9*
OC(CNC1CCCCC1)CNC1CCCCC1 | 0.7 | 0.6 | 39.2* | 1.4 | 16.6
Cc1nn2cc(-c3ccccc3)nc2[nH]c1=O | . | 0.1 | 5.1 | -2.0 | .
O=C(CSCc1ccc([N+](=O)[O-])cc1)NC1CC2CCC1C2 (configuration not stated) | -27.0 | 5.1 | -9.1 | 63.1* | -26.9
SMILES | Pf gametocyte | zVAD death inh | Arbovirus inh | TNF death inh | Hep lipid drop
COc1ccc(C2C=C(c3ccc(C)cc3)Nc3ncnn32)cc1 (configuration not stated) | . | -0.2 | 86.3* | -1.8 | .
Cn1cc(CN2CCN(c3ccccc3)CC2)c2ccccc21 | . | -0.3 | 35.8* | 3.8 | .
CN1CCN(Cc2c(O)ccc3cc(Br)ccc23)CC1 | . | 1.6 | 20.2 | -7.3 | -5.4
CCN(Cc1ccncc1)Cc1c(O)ccc2cc(Br)ccc12 | -3.0 | 0.6 | 30.9* | -2.6 | 0.1
Cc1ccc(CC(=O)Nc2ncc([N+](=O)[O-])s2)cc1 | -20.1 | 1.6 | 16.1 | 77.4* | 1.7
O=C(/C=C/c1cccs1)Nc1scc(-c2ccccc2)c1C(=O)O | 1.4 | 6.3 | 73.8* | 0.0 | -4.1
O=C(CCC(=O)c1ccc(F)cc1)Nc1cccc(C(F)(F)F)c1 | -14.9 | 0.6 | 2.9 | 0.7 | 20.6
Cc1sc2ncn(CC(=O)N3CCC(C(N)=O)CC3)c(=O)c2c1S(=O)(=O)N1CCOCC1 | . | . | . | . | -0.1
O=C(Nc1cccc(-c2cnc3ccccc3n2)c1)c1ccco1 | . | 1.8 | -20.0 | -3.6 | 5.4
